Experimental data: ChEMBL document CHEMBL1129428 (J Med Chem, 1996)

What was measured:
[1] = test system: Rattus norvegicus; assay: Compound was tested for anticonvulsant activity after Oral Administration into Rats by using MES screen test after 0.25h,dose 12.5 mg/kg; number of rats out of four which were protected; type: functional
Outline: (§1)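 Rats received the compound orally. […] Rats were tested in the MES screen at 0.25, 0.5, 1, 2 and 4 h. Each value is the number of rats protected out of 4. The test followed NINDS procedures.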

[2] = test system: Mus musculus; assay: Anticonvulsant activity after intraperitoneal injection into mice by using scPTZ screen after 0.5 hr; type: functional
[3] = Protection index = TD50/ED50 (scPTZ ); type: ADME; conditions: read-out: PI
Outline: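 Protection index calculated as TD50/ED50 from mouse intraperitoneal scPTZ ED50 and rotorod TD50 values, each taken at its own peak time.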

[4] = test system: Mus musculus; assay: Anticonvulsant activity after intraperitoneal injection into mice measured in a maximal electroshock scree (MES) screen; type: functional
[5] = test system: Rattus norvegicus; assay: Compound was tested for anticonvulsant activity after Oral Administration into Rats by using MES screen test after 1h,dose 12.5 mg/kg; number of rats out of four which were protected; type: functional; outline: as §1
[6] = test system: Rattus norvegicus; assay: Anticonvulsant activity after oral administration into rats; type: functional; set-up: concentration or dose not given beside the values
[7] = Protection index = TD50/ED50 (MES); conditions: mouse, in vivo; read-out: PI
[8] = test system: Mus musculus; assay: Compound was tested for anticonvulsant activity after intraperitoneal injection into mice by using MES screen test after 1 hr; type: functional; conditions: ip
Outline: (§2)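 Quantitative intraperitoneal mouse testing in the MES, scPTZ or rotorod neurotoxicity screens at the peak time given for each compound (0.25–2 h). ED50 or TD50 reported in mg/kg with 95% CI and slope (SE).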

[9] = test system: Rattus norvegicus; assay: Compound was tested for anticonvulsant activity after Oral Administration into Rats by using MES screen test after 4h,dose 12.5 mg/kg; number of rats out of four which were protected; type: functional; outline: as §1
[10] = test system: Mus musculus; assay: Anticonvulsant activity after intraperitoneal injection into mice by using MES screen test after 0.5 hr; type: functional
[11] = test system: Mus musculus; assay: Compound was tested for toxicity after intraperitoneal injection into mice by using toxicity screen test after 4 hr; type: organism-based; conditions: in vivo, ip
Outline: (§3)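 Mice injected intraperitoneally at 30, 100 and 300 mg/kg and examined 0.5 and 4 h afterwards. Each entry is the minimum dose giving activity (MES protection, scPTZ protection, or rotorod failure for neurotoxicity) in half or more of the mice. Activity is called absent if nothing occurs at 300 mg/kg.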

[12] = test system: Rattus norvegicus; assay: Compound was tested for anticonvulsant activity after Oral Administration into Rats by using MES screen test after 2h,dose 12.5 mg/kg; number of rats out of four which were protected; type: functional; outline: as §1
[13] = test system: Mus musculus; assay: Compound was tested for anticonvulsant activity after intraperitoneal injection into mice by using scPTZ screen test after 0.5 hr; type: functional; conditions: ip; outline: as §3
[14] = Compound was tested for toxicity after intraperitoneal injection into mice by using neurotoxicity screen test after 1 hr; type: organism-based; conditions: mouse, in vivo, ip; outline: as §2
[15] = test system: Mus musculus; assay: Anticonvulsant activity after intraperitoneal injection into mice by using scPTZ screen test after 4 hr; type: functional
[16] = test system: Rattus norvegicus; assay: Compound was tested for anticonvulsant activity after Oral Administration into Rats by using MES screen test after 0.5h,dose 12.5 mg/kg; No activity was demonstarted; type: functional, organism-based; set-up: dose 12.5 mg/kg; outline: as §1
[17] = test system: Rattus norvegicus; assay: Compound was tested for anticonvulsant activity after Oral Administration into Rats by using MES screen test after 2h.,dose 12.5 mg/kg; number of rats out of four which were protected; type: functional; outline: as §1
[18] = test system: Rattus norvegicus; assay: Compound was tested for anticonvulsant activity after Oral Administration into Rats by using MES screen test after 4h,dose 12.5 mg/kg; No activity was demonstarted; type: functional, organism-based; set-up: dose 12.5 mg/kg; outline: as §1
[19] = test system: Rattus norvegicus; assay: Compound was tested for anticonvulsant activity after Oral Administration into Rats by using MES screen test after 0.25h,dose 12.5 mg/kg; No activity was demonstarted; type: functional, organism-based; set-up: dose 12.5 mg/kg; outline: as §1
[20] = Compound was tested for toxicity after oral administration in rat by using neurotoxicity screen test after 0.25-24 hr; type: organism-based; conditions: in vivo
Outline: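 Rat neurotoxicity after oral dosing, observed at 0.25, 0.5, 1, 2, 4, 6, 8 and 24 h (8 h omitted for one compound).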

[21] = Compound was tested for toxicity after intraperitoneal injection into mice by using neurotoxicity screen test after 4 hr; type: organism-based; conditions: mouse, in vivo, ip; outline: as §3
[22] = test system: Mus musculus; assay: Compound was tested for anticonvulsant activity after intraperitoneal injection into mice by using MES screen test after 4 hr; type: functional; conditions: ip; outline: as §3
[23] = test system: Mus musculus; assay: Compound was tested for anticonvulsant activity after intraperitoneal injection into mice by using scPTZ screen test after 4 hr; type: functional; conditions: ip; outline: as §3
[24] = test system: Rattus norvegicus; assay: Compound was tested for anticonvulsant activity after Oral Administration into rat by using MES screen test at 4 hr; type: functional
Outline: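 Rats dosed orally, typically at 50 mg/kg first, then mostly 12.5 mg/kg (some compounds at 30 mg/kg), and tested by maximal electroshock. Four rats per compound, scored at 0.25, 0.5, 1, 2 and 4 h as the number of rats protected out of 4.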

[25] = test system: Mus musculus; assay: Toxicity after intraperitoneal injection into mice by using toxicity screen test after 0.5 hr; type: organism-based; conditions: in vivo, ip; outline: as §3

Compound | Dose [4] [mg/kg] | Activity [5] | Activity [9] | Dose [10] [mg/kg] | Dose [11] [mg/kg] | Activity [12] | Dose [15] [mg/kg] | Activity [16] | Activity [19] | other results
C/C(=N/NC(N)=O)c1ccc(Sc2ccc(Br)cc2)cc1 | 30 | 4 | 4 | 100 | 300 | 4 | – | – | – | Activity [1]: 1; Dose [2]: 300 mg/kg; selectivity ratio [3]: 1.03; Activity [6]: 3; selectivity ratio [7]: 11.3; ED50 [8]: 3.82 mg/kg; ED50 [13]: 41.9 mg/kg; TD50 at 1 h [14]: 43.2 mg/kg
NC(=O)N/N=C\c1ccc(OCc2ccccc2)cc1 | 300 | 1 | – | 300 | – | – | 100 | No activity | No activity | Activity [17]: 1; Activity [18]: No activity
CC(C)(C)c1ccc(Oc2ccc(/C=N\NC(N)=O)cc2)cc1 | 30 | 4 | 4 | 100 | 100 | 4 | 100 | No activity | No activity | TD50 [20]: > 500 mg/kg; TD50 at 4 h [21]: 106 mg/kg; ED50 [22]: 8.87 mg/kg; ED50 [23]: > 150 mg/kg; ED50 [24]: 1.68 mg/kg; Dose [25]: 100 mg/kg
